Test results reported in BindingDB's records for PubMed 36760746 (n/a, 2023).

Each molecule was assayed against Induced myeloid leukemia cell differentiation protein Mcl-1 (Homo sapiens, UniProt Q07820) (assay: Inhibition of FITC-labelled BAK BH3 peptide to 6His-MBP tagged recombinant human MCL-1 (172 to 327 residues) expressed in Escherichia coli assessed as inhibition constant by fluorescence polarization competition assay).
Outline: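 Fluorescence polarization competition: compounds titrated into a mixture of MCL-1 (residues 172–327) and FITC-labelled BAK BH3 peptide. Displacement of the peptide was followed by the change in polarization, and Ki was derived from the competition titration.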

Induced myeloid leukemia cell differentiation protein Mcl-1, sequence (Q07820 whole entry, the tested form may be a part): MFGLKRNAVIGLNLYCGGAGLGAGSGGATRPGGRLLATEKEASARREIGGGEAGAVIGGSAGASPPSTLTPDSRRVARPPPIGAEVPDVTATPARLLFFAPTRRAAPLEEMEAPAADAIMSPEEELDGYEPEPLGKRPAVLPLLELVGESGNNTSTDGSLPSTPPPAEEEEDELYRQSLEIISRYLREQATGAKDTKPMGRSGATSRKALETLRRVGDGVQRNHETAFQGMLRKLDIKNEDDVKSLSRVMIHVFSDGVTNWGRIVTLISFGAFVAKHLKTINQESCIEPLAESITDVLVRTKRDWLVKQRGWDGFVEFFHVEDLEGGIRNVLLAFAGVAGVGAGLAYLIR

Compound | Ki [µM]
CC(C)CN(c1cccc(C(=O)O)c1)S(=O)(=O)c1ccc(-c2ccccc2)cc1 [3-(N-isobutyl-[1,1'-biphenyl]-4-ylsulfonamido) benzoic acid] | > 500
CC(C)CN(c1ccc(C(=O)O)cc1)S(=O)(=O)c1ccc2ccccc2c1 [4-(N-isobutylnaphthalene-2-sulfonamido) benzoic acid] | > 500
CC(C)CN(c1ccc(C(=O)O)cc1)S(=O)(=O)c1ccccc1 [4-(N-isobutylphenyl-sulfonamido) benzoic acid] | > 500

Results, then the molecule that gave them:

Ki [µM] | Compound
> 500 | CC(C)CN(c1cccc(C(=O)O)c1)S(=O)(=O)c1ccc(F)cc1 [3-(4-fluoro-N-isobutylphenyl-sulfonamido) benzoic acid]
> 500 | CC(C)CN(c1cccc(C(=O)O)c1)S(=O)(=O)c1ccccc1 [3-(N-isobutylphenyl-sulfonamido) benzoic acid]
> 500 | CC(C)CN(c1ccc(C(=O)O)cc1)S(=O)(=O)c1ccc(F)cc1 [4-(4-fluoro-N-isobutylphenyl-sulfonamido) benzoic acid]
